Experiment [1] concerns PANC-1. The experiment is described as follows: Growth inhibition of human PANC1 cells in nutrient-deprived medium at 10 uM incubated for 24 hrs by MTT assay (reference value: 0.0 +/- 1.9%). To be noted: PANC-1, 24 h. Type of experiment: functional.
Experiment [2] concerns PANC-1. Nature of the experiment: Growth inhibition of human PANC1 cells in nutrient-rich medium at 10 uM incubated for 24 hrs by MTT assay (reference value: 0.0 +/- 3.8%). The experiment is classed as functional. Conditions: PANC-1, 24 h. (Tetrazolium assays rely on reduction of a dye to a coloured formazan, in cell work by metabolically active cells.)
Experiment [3] relates to PANC-1. Nature of the experiment: Growth inhibition of human PANC1 cells in nutrient-deprived medium incubated for 24 hrs by MTT assay. Conditions: PANC-1, 24 h. The experiment is classed as functional, cell-based.
Experiment [4] has as its system PANC-1. Nature of the experiment: Induction of apoptosis in human PANC1 cells in nutrient-deprived medium assessed as early apoptotic cells at 20 uM incubated for 24 hrs by Annexin V-FITC/PI double staining based flow cytometric analysis (reference value: 0.22 to 14.25%). The experiment is classed as functional. The gist of the method:
(§1)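 PANC-1 cells under NDC exposed 24 h at 5.0, 10.0 or 20.0 µM. Annexin V-FITC/PI double staining, flow cytometric quantification of live, early apoptotic, late apoptotic and necrotic fractions. Arctigenin as positive control.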
For orientation: A flow cytometer gives signals particle by particle.

Experiment [5] deals with PANC-1. The experiment is described as follows: Induction of apoptosis in human PANC1 cells in nutrient-deprived medium assessed as live cells at 5 uM incubated for 24 hrs by Annexin V-FITC/PI double staining based flow cytometric analysis (reference value: 85.75 to 96.8%). Type of experiment: functional. The gist of the method:
as §1

Experiment [6] deals with PANC-1. Nature of the experiment: Induction of apoptosis in human PANC1 cells in nutrient-deprived medium assessed as early apoptotic cells at 5 uM incubated for 24 hrs by Annexin V-FITC/PI double staining based flow cytometric analysis (reference value: 0.22 to 14.25%). The experiment is classed as functional. The gist of the method:
as §1

Experiment [7] relates to PANC-1. Nature of the experiment: Induction of apoptosis in human PANC1 cells in nutrient-deprived medium assessed as early apoptotic cells at 10 uM incubated for 24 hrs by Annexin V-FITC/PI double staining based flow cytometric analysis (reference value: 0.22 to 14.25%). The experiment is classed as functional. The gist of the method:
as §1

Experiment [8] has as its system PANC-1. Nature of the experiment: Induction of apoptosis in human PANC1 cells in nutrient-deprived medium assessed as late apoptotic cells at 10 uM incubated for 24 hrs by Annexin V-FITC/PI double staining based flow cytometric analysis (reference value: 0 to 0.9%). The experiment is classed as functional. The gist of the method: as §1
The test system of experiment [9] is PANC-1. Nature of the experiment: Induction of apoptosis in human PANC1 cells in nutrient-deprived medium assessed as late apoptotic cells at 5 uM incubated for 24 hrs by Annexin V-FITC/PI double staining based flow cytometric analysis (reference value: 0 to 0.9%). The experiment is classed as functional. The gist of the method: as §1
Experiment [10] deals with PANC-1. Nature of the experiment: Induction of apoptosis in human PANC1 cells in nutrient-deprived medium assessed as live cells at 20 uM incubated for 24 hrs by Annexin V-FITC/PI double staining based flow cytometric analysis (reference value: 85.75 to 96.8%). The experiment is classed as functional. The gist of the method: as §1
Experiment [11] relates to PANC-1. Nature of the experiment: Induction of apoptosis in human PANC1 cells in nutrient-deprived medium assessed as necrotic cells at 20 uM incubated for 24 hrs by Annexin V-FITC/PI double staining based flow cytometric analysis (reference value: 0 to 2.8%). Type of experiment: functional. The gist of the method:
as §1

Experiment [12] concerns PANC-1. The experiment is described as follows: Induction of apoptosis in human PANC1 cells in nutrient-deprived medium assessed as late apoptotic cells at 20 uM incubated for 24 hrs by Annexin V-FITC/PI double staining based flow cytometric analysis (reference value: 0 to 0.9%). The experiment is classed as functional. The gist of the method: as §1
Experiment [13] has as its system PANC-1. Nature of the experiment: Induction of apoptosis in human PANC1 cells in nutrient-deprived medium assessed as necrotic cells at 5 uM incubated for 24 hrs by Annexin V-FITC/PI double staining based flow cytometric analysis (reference value: 0 to 2.8%). The experiment is classed as functional. The gist of the method:
as §1

Experiment [14] concerns PANC-1. Nature of the experiment: Induction of apoptosis in human PANC1 cells in nutrient-deprived medium assessed as necrotic cells at 10 uM incubated for 24 hrs by Annexin V-FITC/PI double staining based flow cytometric analysis (reference value: 0 to 2.8%). Type of experiment: functional. The gist of the method:
as §1

The subject of experiment [15] is PANC-1. Nature of the experiment: Induction of apoptosis in human PANC1 cells in nutrient-deprived medium assessed as live cells at 10 uM incubated for 24 hrs by Annexin V-FITC/PI double staining based flow cytometric analysis (reference value: 85.75 to 96.8%). Type of experiment: functional. The gist of the method:
as §1

In general, inhibition refers to how much of the control response was suppressed. High values mean strong suppression, low ones little suppression. By IC50 is commonly meant the concentration that gives 50% inhibition. Regarding `CCOc1cc(=O)n(CCCO)c2c1CC(C/C=C(\C)CCC=C(C)C)C(C)(C)C2` (centres undefined), the inhibition at 10 µM in experiment [1] turned out to be 67.8%; in experiment [2], 0.8%. Also, the IC50 in [3] came to 5.8 µM.
`COc1ccccc1NC(=O)Oc1cc(=O)n(CCCO)c2c1CC(C/C=C(\C)CCC=C(C)C)C(C)(C)C2` (centres undefined): the results for the inhibition at 10 µM in [1] and in experiment [2] were 53% and 0%, respectively.
Turning to `CC(C)=CCC1Cc2c(OCCCNS(=O)(=O)c3ccc(Cl)cc3)cc(=O)n(CCCO)c2CC1(C)C` (centres undefined), the inhibition at 10 µM in experiment [1] was 24.7%; in experiment [2], 9.8%.
For `CC(C)=CCC/C(C)=C/CC1Cc2c(OC(=O)Nc3ccc(F)cc3F)cc(=O)n(CCCO)c2CC1(C)C` (centres undefined), in that order: 33.7% and 15.6%.
Regarding `COc1cc(C[C@H]2C(=O)OC[C@@H]2Cc2ccc(OC)c(OC)c2)ccc1O` [ARCTIGENIN], the Activity worked out at 1.06% in experiment [4]; 8.66% in experiment [5]; 1.43% in [6]; 1.03% in experiment [7]; 89.2% in experiment [8]; 83.08% in experiment [9]. Besides, the Activity in [10] was determined as 2.23%; in [11], 6.29%; in experiment [12], 90.44%; in [13] it was 6.84%; in [14], 5.64%; in experiment [15], 4.13%. Moreover, the inhibition at 10 µM in [1] stood at 79.1%; in experiment [2], 66.8%. Further, in experiment [3], half-maximal inhibition (IC50) was put at 2.2 µM.
Turning to `CC(C)=CCC/C(C)=C/CC1Cc2c(OC(=O)Nc3ccccc3F)cc(=O)n(CCCO)c2CC1(C)C` (centres undefined), the inhibition at 10 µM was 71.6% in experiment [1] and 0% in experiment [2]. In experiment [3], 7.4 µM corresponded to half-maximal inhibition (IC50).
Regarding `CC(C)=CCC/C(C)=C/CC1Cc2c(OC(=O)Nc3ccc(F)c(Cl)c3)cc(=O)n(CCCO)c2CC1(C)C` (centres undefined), the inhibition at 10 µM stood at 25% in experiment [1] and 0% in experiment [2].
Regarding `COc1ccc(OCCCOc2cc(=O)n(CCCO)c3c2CC(C/C=C(\C)CCC=C(C)C)C(C)(C)C3)cc1` (centres undefined), the inhibition at 10 µM was determined as 20% in [1] and 0% in experiment [2].
For the molecule `CCOc1cc(=O)n(CCCO)c2c1CC(CC=C(C)C)C(C)(C)C2` (centres undefined), the inhibition at 10 µM in experiment [1] was found to be 66.5%; in experiment [2], 16.6%. Moreover, in experiment [3], inhibition was half-maximal at 7.3 µM (IC50).

The record behind these values is ChEMBL document CHEMBL4346665, “Synthesis and evaluation of tetrahydroquinolin-2(1H)-one derivatives as novel anti-pancreatic cancer agents via targeting autophagy” (Eur J Med Chem, 2019).
